High-throughput results deposited in PubChem by Johns Hopkins Ion Channel Center.
Hits are enriched below; roughly 3.7% of the tested compounds scored in any of these assays.
KCNQ1 act = human KCNQ1 channel potentiation or activation; P51787; CHO-K1 KCNQ1, thallium flux FluxOR fluorescence; active compounds read high; B-score at 10 µM; hit rate 0.35% among 310,000;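 active = fluorescence ratio B-score, a plate-corrected score, at least three library SD, with initial intensity B-score within 5 SD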
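System: Stable KCNQ1 CHO-K1 line | Incubation: 90 min dye loading and 20 min compound exposure, both at room temperature | Measure: Ratio B score | Medium: Assay buffer for compound exposure, DMSO matched across wells | Compound dosing: Single-concentration screen | Probe or stimulus: K+/Tl+ depolarizing stimulus | Measured by: Kinetic FluxOR fluorescence, 10 s baseline plus 110 s post-stimulus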
KCNQ1 inh = inhibitors of human KCNQ1 potassium channel; CHO-K1 KCNQ1, FluxOR thallium flux fluorescence; active compounds read high; B-score at 10 µM; hit rate 1.3% among 310,000; AID 2642;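 active = compounds whose thallium flux B-score, printed positive for inhibition, exceeds three library SD while starting fluorescence stays within three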;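 note: channel opened by potassium depolarization with thallium stimulus after 20 min compound exposure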
KCNK3 block = human KCNK3 channel inhibition, primary screen. CHO-KCNK3 thallium flux, FluxOR fluorescence; active compounds read low. O14649. hit rate 0.84% among 340,000. B-score at 10 µM. AID 602410;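 active = B-score under library mean minus 4 SD, starting fluorescence ratio at most library mean plus 5 SD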;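 note: more negative B-score means stronger inhibition of thallium flux through KCNK3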
Target sequence (O14649 whole entry, looked up): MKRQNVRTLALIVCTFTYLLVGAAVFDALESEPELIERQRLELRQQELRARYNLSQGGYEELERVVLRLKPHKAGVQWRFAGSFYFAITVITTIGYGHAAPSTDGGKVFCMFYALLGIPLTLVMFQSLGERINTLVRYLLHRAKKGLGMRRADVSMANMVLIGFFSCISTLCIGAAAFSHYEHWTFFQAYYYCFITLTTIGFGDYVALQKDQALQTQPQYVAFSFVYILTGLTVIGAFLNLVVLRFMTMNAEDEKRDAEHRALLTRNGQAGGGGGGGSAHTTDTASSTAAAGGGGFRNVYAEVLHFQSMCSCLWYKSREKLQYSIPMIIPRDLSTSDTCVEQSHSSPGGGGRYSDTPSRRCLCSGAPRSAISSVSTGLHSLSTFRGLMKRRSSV
hERG rescue = shields human hERG channel from block by proarrhythmic agents; AID 1511; activation (rescue from dofetilide block), less the hit threshold, % at 10 µM; hit rate 0.51% among 310,000; CHO-hERG, FluxOR thallium flux, dofetilide IC70 present;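 active = activation above the mean of controls blocked by dofetilide plus 5 SD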;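 note: thallium influx through hERG after potassium depolarization seen as dye fluorescence rise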
Kir21 inh = blocks the mouse Kir2.1 inward-rectifier potassium channel | P35561 | HEK293-Kir2.1, FluxOR thallium flux fluorescence; active compounds read low | B-score at 10 µM | hit rate 0.85% among 310,000 | AID 1672;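 active = fluorescence ratio B-score at or below minus 3 SD of library scores, with starting-brightness B-score within 2 SD, cut at about -4.2 in these data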;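 note: channel flux triggered by added potassium and thallium sulfate stimulus; B-score of peak minus minimum fluorescence over baseline after thallium stimulus; more negative B-score means stronger Kir2.1 block with less thallium influx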
KCNK9 inh = blocks the human KCNK9 two-pore domain potassium channel | Q9NPC2 | HEK293 KCNK9, FluxOR thallium flux fluorescence; active compounds read low | B-score at 10 µM | hit rate 1.2% among 310,000;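 active = ratio B-score over 3 SD below the library mean, with starting fluorescence within 5 SD of its mean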;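 note: negative B-score means less thallium flux so channel inhibition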
Target sequence (Q9NPC2 whole entry, looked up, the tested form may be a part): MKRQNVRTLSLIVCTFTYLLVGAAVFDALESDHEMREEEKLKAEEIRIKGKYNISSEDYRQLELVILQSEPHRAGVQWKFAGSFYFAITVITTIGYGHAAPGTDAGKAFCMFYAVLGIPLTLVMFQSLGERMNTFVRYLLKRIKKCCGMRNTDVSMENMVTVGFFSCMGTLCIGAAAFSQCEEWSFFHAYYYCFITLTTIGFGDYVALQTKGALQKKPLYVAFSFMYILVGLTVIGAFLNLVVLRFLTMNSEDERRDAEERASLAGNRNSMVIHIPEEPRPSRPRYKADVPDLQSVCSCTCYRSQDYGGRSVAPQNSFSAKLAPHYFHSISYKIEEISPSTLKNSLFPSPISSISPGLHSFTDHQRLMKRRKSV
KCNQ1 inh valid = human KCNQ1 channel inhibition, validation assay; shares compounds with KCNQ1 inh; KCNQ1 cell line, FluxOR thallium flux fluorescence; inhibition, % at 10 µM; hit rate 93% among 1,600;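 active = primary screen active, with duplicate mean exceeding buffer control mean plus 3 SD of buffer wells, cut at about 28% in these data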;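 note: 0% = buffer control ratio and 100% = XE991 inhibitor control ratio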
CHO Tl flux = activity in parental CHO cells lacking KCNQ1; fluorescence ratio (Tl flux) at 10 µM; shares compounds with KCNQ1 inh; parental CHO-K1, FluxOR thallium flux fluorescence ratio; active compounds read low; zero means no signal rise above baseline; hit rate 21% among 1,600;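 active = mean of duplicate thallium-flux fluorescence ratios in parental host cells more than 5 SD below the buffer control mean, cut at about 0.38 in these data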;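 note: ratio is peak minus minimum fluorescence divided by baseline fluorescence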
KCNQ1 ephys val = confirmation of human KCNQ1 potassium channel inhibitors by electrophysiology; shares compounds with KCNQ1 inh; calls only at 10 µM; KCNQ1-CHO cells, automated patch clamp current; hit rate 20% among 490; AID 624120;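 active = KCNQ1 current drop exceeding 3 SD of negative control wells, seen in both duplicate runs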;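 note: steady state current during a 2 s step from -80 to +40 mV; negative values mean current inhibition and positive values mean potentiation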
KCNQ2 inh = selectivity of KCNQ1 inhibitors: inhibition of rat KCNQ2 channel; KCNQ2 cells, FluxOR thallium flux fluorescence; shares compounds with KCNQ1 inh; inhibition, % at 10 µM; hit rate 71% among 1,600;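 active = mean percent inhibition of the KCNQ2 thallium signal more than 5 SD above the buffer-only control wells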;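 note: KCNQ2 expressed in CHO cells; 0% = buffer control wells and 100% = XE-991 inhibitor control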
KCNQ1-KCNE1 inh = human KCNQ1/KCNE1 inhibition in KCNQ1 specificity screen; shares compounds with KCNQ1 inh; KCNQ1/KCNE1 cells, FluxOR thallium flux fluorescence; inhibition, % at 10 µM; hit rate 77% among 1,600; AID 652147;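 active = mean percent inhibition of duplicate wells above the buffer-only control mean plus 3 SD of those controls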;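 note: 0% = buffer only wells and 100% = XE-991 inhibitor control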
Numbers without * were called inactive; i = inactive; . = not tested or not shown; + = active, no number.

SMILES | KCNQ1 act | KCNQ1 inh | KCNK3 block | hERG rescue | Kir21 inh | KCNK9 inh | KCNQ1 inh valid | CHO Tl flux | KCNQ1 ephys val | KCNQ2 inh | KCNQ1-KCNE1 inh
Cc1ccc(C)c(S(=O)(=O)NCc2ccc(C(=O)N3CCC(Cc4ccccc4)CC3)cc2)c1 | i | 7* | i | -10 | -0.94 | i | 77* | 0.44 | . | 92%* | 95%*
COc1ccc(N(CC(O)CN2CCOCC2)S(=O)(=O)c2ccccc2)cc1 (centres undefined) | i | i | i | -3 | -0.1 | i | . | . | . | . | .
CSCc1cc(N(C)c2ccccc2)nc(-c2ccccc2)n1 | i | 7* | i | -6 | -1.1 | i | 91* | 0.44 | i | 91%* | 98%*
Cc1ccccc1C1c2[nH]c3ccccc3c2C[C@H]2C(=O)N(C3CCN(Cc4ccccc4)CC3)CC(=O)N12 (some centres undefined) | i | i | i | -9 | -1.6 | i | . | . | . | . | .
COCc1cc(Sc2ccc(Cl)cc2)nc(-c2ccccc2)n1 | i | 6* | i | -12 | -0.94 | i | 77* | 0.49 | . | 91%* | 80%*
CNC(=O)Cn1nc(C)c(S(=O)(=O)N2CCOCC2)c1C | . | . | i | . | . | . | . | . | . | . | .
O=C(Nc1ccc(NC(=S)NC(=O)c2ccccc2F)cc1)c1cccs1 | i | 6* | i | -7 | -0.03 | i | 94* | 0.48 | + | 63%* | 132%*
CCC(C)(C)c1ccc(OCC(=O)Nc2ccncc2)cc1 | i | 8* | i | -23 | 1.9 | i | 138* | 0.44 | i | 92%* | 72%*
O=C(NCc1ccco1)c1ccc(N2CCCCC2)c([N+](=O)[O-])c1 | i | i | i | -7 | 0.01 | i | . | . | . | . | .
Cc1ccc(Nc2nc3nonc3[nH]c2=O)cc1Cl | i | 9* | i | -13 | -0.01 | i | 29* | 0.49 | . | i | i
Cc1cc(OCc2cc(C(=O)N3CCC(Oc4cccnc4)CC3)no2)cc(C)c1Cl | i | 13* | i | -14 | 0.12 | i | 148* | 0.37* | . | 124%* | +
Cc1c(C(=O)N2CCN(c3ccccn3)CC2)oc2c(F)cccc12 | i | i | i | -6 | 1.9 | i | . | . | . | . | .
Cc1cc(N2CCC(C)CC2)nc(NCc2ccccc2)n1 | i | 7* | i | -24 | -13* | i | 46* | 0.49 | . | i | i
COc1ccc(CCNc2nc(C)nc3c2oc2ccccc23)cc1OC | i | 10* | i | -35 | -2.2 | i | 120* | 0.45 | i | 123%* | 78%*
CC(=O)Nc1ccc(S(=O)(=O)N2CCSC2c2ccco2)cc1 (centres undefined) | i | i | i | -10 | -0.07 | i | . | . | . | . | .
Cc1ccc(C(=O)NCc2nc3ccccc3[nH]2)o1 | i | i | i | -14 | 0.46 | i | . | . | . | . | .
Cc1ccc(CNS(=O)(=O)c2ccc(C)s2)cc1 | i | i | i | -5 | 1.1 | i | . | . | . | . | .
CCc1cccc(CC)c1NC(=O)CSc1nnc(CCC(=O)O)c(=O)[nH]1 | i | i | i | -8 | -0.85 | i | . | . | . | . | .
Cc1ccc(O)c(-c2cc3ccccc3[nH]2)c1 | i | 10* | i | -6 | -3.3 | i | 132* | 0.46 | . | i | 166%*
Cc1nn(-c2ccccc2)c(/N=C/c2ccccc2O)c1-c1ccccc1 | i | 6* | i | -12 | 0.28 | i | 119* | 0.43 | i | 109%* | 166%*
CCCn1c(=O)c(C(=O)NCCc2ccc(OC)cc2)c(O)c2ccccc21 | i | 9* | i | -1 | -2.8 | i | 93* | 0.48 | i | 91%* | 77%*
Cc1cc(C)c(S(=O)(=O)N2CCN(C(=O)c3ccc(-n4cncn4)c([N+](=O)[O-])c3)CC2)c(C)c1 | i | i | i | -11 | 0.08 | i | . | . | . | . | .
CCCCOc1ccc(Cc2c(Cl)nc(SC)nc2N2CCOCC2)cc1 | i | 7* | i | -21 | -1.3 | i | 63* | 0.39 | . | 102%* | 68%*
COC(=O)C/C=C/[C@@H](C)[C@@H](/C=N/OCC[C@@H]1C=C[C@H](OC(C)=O)[C@@H](COC(C)=O)O1)NS(=O)(=O)c1ccc(C)cc1 | i | i | . | -9 | -0.32 | i | . | . | . | . | .
NS(=O)(=O)c1ccc(NC(=O)CSc2nc3ccccc3nc2N2CCOCC2)cc1 | i | i | i | -8 | -1.6 | i | . | . | . | . | .
SMILES | KCNQ1 act | KCNQ1 inh | KCNK3 block | hERG rescue | Kir21 inh | KCNK9 inh | KCNQ1 inh valid | CHO Tl flux | KCNQ1 ephys val | KCNQ2 inh | KCNQ1-KCNE1 inh
COc1ccc(N(CC(=O)NC2CC3CCC2C3)S(=O)(=O)c2ccccc2)cc1Cl (centres undefined) | i | 7* | i | -1 | 0.54 | i | 114* | 0.42 | + | i | 126%*
COc1cc(C(C)=O)ccc1OCC(=O)Nc1ccc(Cl)c(S(=O)(=O)N2CCOCC2)c1 | . | . | i | . | . | . | . | . | . | . | .
O=C(NC(NC(=S)Nc1cccc(Cl)c1)C(Cl)(Cl)Cl)OCc1ccccc1 (centres undefined) | i | i | i | -4 | 0.15 | i | . | . | . | . | .
CCOc1ccc2nc(NC3=NC(C)(C)C=C(C)N3)nc(C)c2c1 | i | 10* | i | -16 | -0.77 | i | 88* | 0.52 | . | i | 92%*
COc1ccc(NC(=O)CN2C(=O)NC(C)(c3ccccc3)C2=O)cc1Cl (centres undefined) | i | i | i | -1 | -1.1 | i | . | . | . | . | .
O=C(Nc1ccc(Br)cc1)Nc1cnccn1 | i | 7* | i | -11 | -0.82 | i | 0 | 0.56 | . | i | i
CC(C)Cn1c(=O)c(C(=O)Nc2ccccc2S(N)(=O)=O)c(O)c2ccccc21 | i | 8* | i | -9 | -0.34 | i | 118* | 0.41 | . | 63%* | 148%*
CC(C(=O)Nc1ccc(OCc2ccccc2)cc1)N1CCCC1 (centres undefined) | i | i | i | -11 | 1.5 | i | . | . | . | . | .
COc1cc(OC)c(C(=O)NC23CC4CC(CC(C4)C2)C3)cc1OC | i | i | i | -4 | 0.2 | i | . | . | . | . | .
Cc1cccc(C)c1NC(=O)NC1(C(=O)NCc2ccncc2)CCCCC1 | i | i | i | -8 | 0.51 | i | . | . | . | . | .
